# Screening results deposited in PubChem BioAssay by Broad Institute.
# dFosB activator: enhances mouse delta FosB homodimer DNA binding. P13346. purified delta FosB, TAMRA-CDK5 oligo fluorescence polarization; percent of positive-control signal above neutral wells. activation, % at 25 µM. 340,000 tested, 0.99% active. AID 493131;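 active = mean activation above about 17%, with every replicate also reaching it, limit read from the data, passing the limit was not always enough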
# Target sequence (P13346 whole entry, looked up): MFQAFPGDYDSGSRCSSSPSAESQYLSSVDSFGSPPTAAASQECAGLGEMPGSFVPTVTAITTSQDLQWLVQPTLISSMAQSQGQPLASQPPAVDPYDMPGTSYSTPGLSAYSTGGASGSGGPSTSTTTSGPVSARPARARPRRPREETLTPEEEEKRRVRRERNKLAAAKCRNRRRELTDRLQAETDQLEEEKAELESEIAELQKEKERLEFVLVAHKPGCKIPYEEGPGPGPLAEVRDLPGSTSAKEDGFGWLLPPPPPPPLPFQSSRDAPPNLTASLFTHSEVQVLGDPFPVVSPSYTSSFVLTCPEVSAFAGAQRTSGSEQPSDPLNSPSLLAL
# S100A4 MyoIIA: blocks human S100A4 binding to myosin IIA peptide. P26447. S100A4/TAMRA-MyoIIA peptide fluorescence polarization. inhibition, % at 10.7 µM. 360,000 tested, 0.14% active. AID 652163;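 active = mean inhibition of at least 70% across replicates, with every replicate also reaching that level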
# Target sequence (P26447 whole entry, looked up): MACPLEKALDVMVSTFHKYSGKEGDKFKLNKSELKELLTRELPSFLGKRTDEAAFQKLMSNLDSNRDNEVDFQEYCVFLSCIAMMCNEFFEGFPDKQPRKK
#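 Material: S100A4 monomer (human). Medium: Calcium-containing HEPES buffer, pH 7.2. Probe or stimulus: labelled myosin peptide probe, 5 nM. Compound dosing: one concentration per compound. Timing: polarization read 5 min after assay mix addition, stable 5–60 min. Benchmarks: DMSO as neutral control, TFP as positive control.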
# FGF22 binding-1: FGF22 (human) thermal shift binding | Q9HCT0 | recombinant FGF22 thermal shift, SYPRO orange fluorescence; percent of sucrose octasulfate shift, DMSO zero | activity (Tm shift, normalised), % at 9.99 µM | 340,000 tested, 1.5% active;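 active = mean Tm shift, scaled 0 neutral to 100 positive control, at about 1.3% or above, every replicate too, limit read from the data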
# Target sequence (Q9HCT0 whole entry, looked up): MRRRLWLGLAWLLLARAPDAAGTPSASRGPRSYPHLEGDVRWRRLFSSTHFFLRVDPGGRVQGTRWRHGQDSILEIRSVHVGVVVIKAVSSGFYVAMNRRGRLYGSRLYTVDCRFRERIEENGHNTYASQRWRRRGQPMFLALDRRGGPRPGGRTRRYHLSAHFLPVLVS
# F508del corr: CFTR F508del correction in bronchial cells; CFBE cells, YFP halide quenching; stimulated with forskolin plus potentiator P3; % fluorescence drop versus neutral controls; activity (quench increase), % at 7.58 µM; 350,000 tested, 0.36% active; AID 720511;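 active = mean added fluorescence quench of at least 8% versus neutral control, with both replicates also reaching 8%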;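 also: cells transiently co-express mutant CFTR-F508del with the halide-sensitive YFP; corrector assay measuring rescue of mutant channel to the surface after 24 h compound exposure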
# FGF22 binding-2: binders of human FGF22 by thermal shift; shares compounds with FGF22 binding-1; recombinant FGF22 thermal shift, SYPRO orange fluorescence; thermal shift activity, °C (ΔTm) at 38 µM; 1,000 tested, 2% active;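 active = fitted rise in melting shift crosses a set limit at or below the top valid dose tested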
# FGF22 TSA DP: binders of human FGF22 by thermal shift | shares compounds with FGF22 binding-1 | Thermal shift assay, SYPRO orange, melting temperature shift | Tm shift (activity), % at 38 µM | 50 tested, under 10 active;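 active = compounds whose fitted dose curve of melting temperature shift rises past a set threshold within the tested doses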
# TSA no protein: compound-only SYPRO artifact for FGF22 binders. 1,000 tested, 2% active. shares compounds with FGF22 binding-1. AC50, µM (series often up to 38 µM). compound-only SYPRO orange thermal shift counter-screen, no protein;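 active = rising signal whose fitted curve reaches the 0.54 level within the top valid dose, showing a melting point, actives reach about 13 µM in these data; inactive = the rest, including activity in the opposite direction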; also: value is where the raw curve crosses a fixed level and not half-maximal
# Active calls of the source: *; i = inactive; ? = inconclusive; / = no result given; [ ] = another dose, or the depositor's remark. A selection: hits, their analogues and other compounds. The true share with any hit is near 2.2%.
SMILES,dFosB activator,S100A4 MyoIIA,FGF22 binding-1,F508del corr,FGF22 binding-2,TSA no protein,others
O=C(N/N=C/c1c[nH]c2ccccc12)c1ccc(O)c(O)c1,0,8,2.4*,2,-0.034,i,FGF22 TSA DP=0
C[C@H](CO)N1C[C@H](C)[C@H](CN(C)Cc2ccc(-c3ccccc3)cc2)OCc2cnnn2CCCC1=O,/,3,0,0,/,/,
CCC(=O)N[C@@H]1CC[C@@H](CCNS(=O)(=O)c2ccc(Cl)cc2)O[C@H]1CO,/,8,0,0,/,/,
CCOc1cc(Br)c(C(=O)O)cc1OCC,-4,/,/,/,/,/,
CCCNC(=O)N1CC2(CN(Cc3ccc(F)cc3)C2)c2c([nH]c3cc(OC)ccc23)[C@H]1CO,/,2,0,3,/,/,
O=C(c1ccccc1Nc1ccc(SC(F)F)cc1)N1CCCCC1,-4,/,/,/,/,/,
Cc1ccc(S(=O)(=O)NCCSc2nnnn2-c2ccccc2)cc1,-12,-5,35*,-2,0.19,i,
CSc1ncccc1C(=O)Nc1cccc(S(=O)(=O)N2CCCCC2)c1,-8,-3,0,-4,/,/,
COc1ccc(N=NC2C(=O)N(c3ccccc3)N=C2C)cc1 (configuration not stated),-9,4,1.6*,0,-0.059,i,
CC(=O)N1[C@@H](CO)[C@@H](c2ccccc2)C12CN(C(=O)c1ccccn1)C2,/,-1,1.4*,1,0.12[42 µM],i,
C[C@@H]1CN([C@H](C)CO)S(=O)(=O)c2ccc(C#CC3CC3)cc2O[C@H]1CN(C)C(=O)c1ccncc1,/,-37,1.4*,0,0.024,i,
CCCCNC(=O)c1onc(CSc2ccc(F)c(F)c2)c1C(=O)NCCCC,-4,-1,31*,2,0.026,6.3µM*,
COCC(=O)N(C)C[C@@H]1Oc2ncc(C3=CCCCC3)cc2C(=O)N([C@H](C)CO)C[C@H]1C,/,2,0,-1,/,/,
CC(=O)c1ccc(NC(=O)Nc2cccnc2)cc1,-22,-1,1.4*,0,-0.013,i,FGF22 TSA DP=1
CC(C)c1c(C(=O)N/N=C/c2cccc3ccccc23)nnn1-c1nonc1N,?,0,0,2,/,/,
CC(C)(C)[S@](=O)N1Cc2cc(C(=O)NCCc3ccncc3)nc(-c3cccc(-c4ccccc4)c3)c2[C@@H]1CCO,/,-15,0,-1,/,/,
Cc1nc2ccc(Br)cc2c(-c2ccccc2)c1C(=O)O,0,-1,29*,-1,0.11,i,
O=C(CC1CC1)N1CC2(C1)[C@H](c1ccccc1)[C@H](CO)N2C(=O)c1cnccn1,/,-23,1.4*,-2,0.17[42 µM],i,
C[C@H](CO)N1C[C@H](C)[C@@H](CN(C)C(=O)CN(C)C)Oc2cc(C3=CCCCC3)ccc2S1(=O)=O,/,1,1.6*,-1,0.12[42 µM],i,
O=C(N/N=C/c1c[nH]c2ccccc12)c1cccc(Cl)c1,0,4,2.8*,2,/,i,FGF22 TSA DP=0
COC(=O)C1=C(CS(=O)(=O)c2cc(OC)ccc2OC)NC(=O)NC1c1ccc(O)c(OC)c1 (configuration not stated),-2,-2,1.5*,-2,0.37,i,FGF22 TSA DP=0
Cc1ccc(NC(=O)CN2C(=O)S/C(=C\c3ccccn3)C2=O)cc1,6,0,0,-1,/,/,
CCOC(=O)c1sc(N2C(=O)C(O)=C(C(=O)c3ccco3)C2c2ccc([N+](=O)[O-])cc2)nc1C (configuration not stated),-5,-14,1.7*,4,0.2,i,
Cc1ccsc1C(=O)NNC(=O)c1ccc(NS(=O)(=O)c2cccs2)cc1,-7,5,1.6*,1,0.021,i,
COCC(=O)NC[C@H]1[C@H](c2ccc(C3=CCCC3)cc2)[C@@H](CO)N1C(C)=O,/,-3,1.3*,1,-0.058[42 µM],i,
SMILES,dFosB activator,S100A4 MyoIIA,FGF22 binding-1,F508del corr,FGF22 binding-2,TSA no protein,others
COCC(=O)Nc1ccc2c(c1)[C@@H]1C[C@H](CC(=O)N(C)C)O[C@H](CO)[C@@H]1O2,/,-45,0,0,/,/,
CC(C)(C)c1nnc(NS(=O)(=O)c2ccc(F)cc2)s1,5,-1,0,1,/,/,
CC(OC(=O)c1ccc(Cl)nc1)C(=O)NC1CCCC1 (configuration not stated),-2,-1,0,2,/,/,
CCN1C(=O)C(CC(=O)Nc2ccc(F)cc2)N(Cc2ccc3c(c2)OCO3)C1=S (configuration not stated),-9,-21,2.9*,1,-0.21,i,FGF22 TSA DP=0
COCC(=O)N1CC2(C1)[C@@H](c1ccccc1)[C@@H](CO)N2C(=O)NC1CCCC1,/,-3,1.4*,-3,0.001,i,
O=[N+]([O-])c1ccccc1S(=O)(=O)Nc1nc2ccccc2s1,-1,-7,1,2,/,/,
COc1ccccc1NC(=O)N[C@H]1CC[C@H](CCn2cc(-c3ccccc3OC)nn2)O[C@H]1CO,/,4,1.7*,0,-0.098[42 µM],i,
CNC[C@H]1OCCCC[C@@H](C)Oc2ccc(NC(=O)NC(C)C)cc2C(=O)N([C@H](C)CO)C[C@@H]1C,/,-5,0,1,/,/,
C[C@@H]1CN([C@H](C)CO)C(=O)c2cc(NC(=O)Nc3ccc4c(c3)OCO4)ccc2O[C@@H]1CN(C)Cc1ccccc1,/,7,0,1,/,/,
Cc1ccc(S(=O)(=O)N(C)C[C@@H]2Oc3cc(C#Cc4ccncc4)ccc3S(=O)(=O)N([C@@H](C)CO)C[C@@H]2C)cc1,/,-32,0,-2,/,/,
Cc1ccc(S(=O)(=O)N2C[C@H](O)COC[C@H]3O[C@@H](CC(=O)NCc4ccc(Cl)c(Cl)c4)CC[C@@H]32)cc1,/,10,0,0,/,/,
C[C@H]1CN([C@@H](C)CO)C(=O)Cc2cc(NS(=O)(=O)c3ccc(F)cc3)ccc2O[C@H]1CN(C)CC1CCCCC1,/,39,12*,-1,0.12,i,
O=C(NC1CCCC1)N1CC(=O)N2[C@@H](CO)[C@H](c3ccc(/C=C/c4ccccc4)cc3)[C@@H]2C1,/,9,/,2,/,/,
COc1cccc(NC(=O)N(C)C[C@H]2Oc3cc(-c4ccccc4F)ccc3S(=O)(=O)N([C@H](C)CO)C[C@@H]2C)c1,/,-7,1.4*,-5,-0.052[42 µM],i,
O=C(N[C@@H]1C=C[C@@H](CC(=O)N2CCCCC2)O[C@@H]1CO)c1cccc(F)c1,/,-62,1.8*,0,-0.09[42 µM],i,
